Reference: ChEMBL document CHEMBL3526140, “Prediction of human intestinal absorption of the prodrug temocapril by in situ single-pass perfusion using rat intestine with modified hydrolase activity” (Drug Metab Dispos, 2011)

What was measured:
Jejunum [1] = assay: Drug uptake in Wistar rat jejunum mesenteric vein assessed as rate of drug appearance at 100 uM by in-situ single-pass perfusion method; type: ADME, tissue-based; conditions: in vivo
Method in brief: (§1)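 Rats fasted 18–24 h, anesthetized with intraperitoneal pentobarbital. Isolated cannulated jejunal segment kept at 37°C in Krebs–Henseleit buffer with 3% BSA and 10 mM glucose. Vascular perfusion with Krebs–Henseleit (pH 7.4) at 2.5 ml/min. Lumen perfused at 0.2 ml/min with phosphate buffer (pH 5.4, 6.4 or 7.4) containing 100 µM drug plus FD-4. Luminal and vascular samples assayed by HPLC (UV 258 nm). Parameters normalized to 10 cm intestine. Mean ± S.D., n = 3–6.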

Jejunum [2] = assay: Drug uptake in Wistar rat jejunum pre-perfused with 400 uM CES inhibitor BNPP assessed as rate of drug disappearance at 100 uM at pH 6.4 by in-situ single-pass perfusion method; type: ADME, tissue-based; conditions: in vivo
Method in brief: (§2)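 Same in situ jejunal single-pass perfusion, with carboxylesterase blocked by pre-perfusing the lumen with 400 µM BNPP for 40 min. Then 100 µM drug in luminal phosphate buffer (pH 5.4 or 6.4) at 0.2 ml/min. Vascular Krebs–Henseleit (pH 7.4) at 2.5 ml/min. Luminal, vascular and tissue levels measured by HPLC. Rates are luminal disappearance and appearance in lumen or mesenteric vein. Mean ± S.D., n = 3.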

Jejunum [3] = assay: Intracellular drug level in Wistar rat jejunum treated with Temocaprilat at 100 uM at pH 6.4 by in-situ single-pass perfusion method; type: ADME, tissue-based; conditions: in vivo
Jejunum [4] = assay: Apparent hydrolytic clearance in Wistar rat jejunum at 100 uM at pH 7.4 by in-situ single-pass perfusion method; type: ADME, tissue-based; conditions: in vivo; method in brief: as §1
Jejunum [5] = assay: Apparent absorption clearance in Wistar rat jejunum at 100 uM at pH 7.4 by in-situ single-pass perfusion method; type: ADME, tissue-based; conditions: in vivo, pH 7.4, 100 µM; method in brief: as §1
Jejunum [6] = assay: Drug uptake in Wistar rat jejunum pre-perfused with 400 uM CES inhibitor BNPP assessed as rate of temocaprilat disappearance at 100 uM at pH 6.4 by in-situ single-pass perfusion method; type: ADME, tissue-based; conditions: in vivo, pH 6.4, 100 µM; method in brief: as §2
Jejunum [7] = assay: Drug hydrolysis in perfused Wistar rat jejunum mucosal homogenate at 500 uM assessed per mg protein in presence of 400 uM CES inhibitor BNPP; type: ADME, tissue-based; conditions: tissue homogenate
Method in brief: (§3)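 Jejunal mucosal homogenate or S9 (HEPES pH 7.4/KCl) taken from intact jejunum, or after 40 min perfusion with or without 400 µM BNPP. Protein at 400 µg/ml incubated at 37°C with 500 µM drug. Added BNPP (100 or 1000 µM) pre-incubated 5 min. Temocaprilat formed measured by HPLC and given as nmol/min/mg protein and % of control. Mean ± S.D., n = 4.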

Jejunum [8] = assay: Drug uptake in Wistar rat jejunum pre-perfused with 400 uM CES inhibitor BNPP assessed as rate of drug appearance at 100 uM at pH 6.4 by in-situ single-pass perfusion method; type: ADME, tissue-based; conditions: in vivo, pH 6.4, 100 µM; method in brief: as §2
Jejunum [9] = assay: Drug uptake in Wistar rat jejunum pre-perfused with 400 uM CES inhibitor BNPP assessed as rate of temocaprilat appearance at 100 uM at pH 5.4 by in-situ single-pass perfusion method; type: ADME, tissue-based; conditions: in vivo, pH 5.4, 100 µM; method in brief: as §2
[10] = Partition coefficient, log P between n-octanol and phosphate buffer at pH 7.4; type: physicochemical
Jejunum [11] = assay: Drug hydrolysis in perfused Wistar rat jejunum mucosal homogenate at 500 uM assessed per mg protein; type: ADME, tissue-based; conditions: tissue homogenate; method in brief: as §3
[12] = Drug hydrolysis in Wistar rat duodenal S9 fraction; type: ADME, Duodenum
Method in brief: (§4)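 Duodenal or jejunal mucosa from fasted rats homogenized in 50 mM HEPES (pH 7.4) with 1.15% KCl; S9 is the 9000 g supernatant. S9 pre-incubated 5 min at 37°C, then drug added at 10–500 µM final (1% DMSO). Run for 20 min, stopped with acetonitrile, temocaprilat formed measured by HPLC. Km and Vmax from Michaelis–Menten nonlinear fit. Inhibitor (1 mM BNPP) pre-incubated 5 min. Results as % of control.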

Jejunum [13] = assay: Drug hydrolysis in intact Wistar rat jejunum mucosal homogenate at 500 uM assessed per mg protein; type: ADME, tissue-based; conditions: tissue homogenate; method in brief: as §3
[14] = Drug hydrolysis in Wistar rat jejunal S9 fraction in presence of 1 mM CES inhibitor BNPP; type: ADME, Jejunum; method in brief: as §4
Jejunum [15] = assay: Intracellular drug level in Wistar rat jejunum at 100 uM at pH 6.4 by in-situ single-pass perfusion method; type: ADME, tissue-based; conditions: in vivo; method in brief: as §1
Jejunum [16] = assay: Drug hydrolysis in intact Wistar rat jejunum mucosal homogenate at 500 uM assessed per mg protein in presence of 100 uM CES inhibitor BNPP; type: ADME, tissue-based; conditions: tissue homogenate; method in brief: as §3
[17] = Permeability in Wistar rat jejunum pre-perfused with 400 uM CES inhibitor BNPP at 100 uM at pH 5.4 by in-situ single-pass perfusion method; type: ADME, tissue-based; conditions: other: in-situ single-pass perfusion of the jejunum, pH 5.4, with BNPP (CES inhibitor) 400 uM, read-out: Peff (converted)
Method in brief: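 Fasted, pentobarbital-anesthetized rats. Jejunum pre-perfused with BNPP (400 µM) for 40 min to inhibit CES. Lumen then perfused at 0.2 ml/min with 100 μM drug in phosphate buffer (pH 5.4 or 6.4). Vascular side received Krebs–Henseleit buffer (pH 7.4) at 2.5 ml/min. Luminal drug quantified by HPLC; Peff normalized to 10 cm segment; mean ± S.D., n = 3.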

Jejunum [18] = assay: Intracellular drug level in Wistar rat jejunum pre-perfused with 400 uM CES inhibitor BNPP at 100 uM at pH 6.4 by in-situ single-pass perfusion method; type: ADME, tissue-based; conditions: in vivo, pH 6.4, 100 µM; method in brief: as §2
[19] = Permeability in Wistar rat jejunum at 100 uM at pH 7.4 by in-situ single-pass perfusion method; type: ADME, tissue-based; conditions: other: in-situ single-pass perfusion of the jejunum, read-out: Peff (converted)
Method in brief: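 Rats fasted 18–24 h and anesthetized with intraperitoneal pentobarbital. Jejunal loop perfused at 0.2 ml/min with phosphate buffer (pH 5.4, 6.4 or 7.4) containing 100 μM drug and FD-4 (0.1 mg/ml). Vascular perfusate was Krebs–Henseleit bicarbonate buffer (pH 7.4) at 2.5 ml/min, segment kept at 37°C. Drug and metabolite measured by HPLC (UV 258 nm). Peff normalized to 10 cm intestine; mean ± S.D., n = 3–6.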

Jejunum [20] = assay: Apparent hydrolytic clearance in Wistar rat jejunum at 100 uM at pH 6.4 by in-situ single-pass perfusion method; type: ADME, tissue-based; conditions: in vivo, pH 6.4, 100 µM; method in brief: as §1
Jejunum [21] = assay: Intracellular drug level in Wistar rat jejunum treated with Temocaprilat at 100 uM at pH 5.4 by in-situ single-pass perfusion method; type: ADME, tissue-based; conditions: in vivo, pH 5.4, 100 µM
[22] = Drug hydrolysis in perfused Wistar rat jejunal S9 fraction at 500 uM assessed per mg protein; type: ADME, Jejunum; conditions: s9, 500 µM; method in brief: as §3
Jejunum [23] = assay: Apparent absorption clearance in Wistar rat jejunum pre-perfused with 400 uM CES inhibitor BNPP at 100 uM at pH 5.4 by in-situ single-pass perfusion method; type: ADME, tissue-based; conditions: in vivo, pH 5.4, 100 µM; method in brief: as §2
Jejunum [24] = assay: Drug degradation in Wistar rat jejunum lumen assessed as rate of drug disappearance at 100 uM by in-situ single-pass perfusion method; type: ADME, tissue-based; method in brief: as §1
Jejunum [25] = assay: Apparent hydrolytic clearance in Wistar rat jejunum pre-perfused with 400 uM CES inhibitor BNPP at 100 uM at pH 6.4 by in-situ single-pass perfusion method; type: ADME, tissue-based; conditions: in vivo, pH 6.4, 100 µM; method in brief: as §2
Jejunum [26] = assay: Drug uptake in Wistar rat jejunum pre-perfused with 400 uM CES inhibitor BNPP assessed as rate of drug appearance at 100 uM at pH 5.4 by in-situ single-pass perfusion method; type: ADME, tissue-based; conditions: in vivo, pH 5.4, 100 µM; method in brief: as §2
[27] = Drug hydrolysis in perfused Wistar rat jejunal S9 fraction at 500 uM assessed per mg protein in presence of 400 uM CES inhibitor BNPP; type: ADME, Jejunum; conditions: s9, 500 µM; method in brief: as §3

Drug uptake (Jejunum [1]): 0.147 nmol/min | CL (Jejunum [2]): 2.44 nmol/min | Drug uptake (Jejunum [3]): 18.1 nmol/g | CL (Jejunum [4]): 43.2 µL/min | CL(app) (Jejunum [5]): 1.23 µL/min | CL (Jejunum [6]): 1.17 nmol/min | Drug degradation (Jejunum [7]): 2.05 nmol/min | CL (Jejunum [8]): 0.696 nmol/min | CL (Jejunum [9]): 1.01 nmol/min | logD [10]: 0.1 | Drug degradation (Jejunum [11]): 3.96 nmol/min | Km [12]: 47.4 µM | Drug degradation (Jejunum [13]): 4.17 nmol/min | Stability [14]: Stable | Drug uptake (Jejunum [15]): 1.83 nmol/g | Drug degradation (Jejunum [16]): 2.23 nmol/min | Papp at 100 µM [17]: 49.8 ×10⁻⁶ cm/s | Drug uptake (Jejunum [18]): 15.4 nmol/g | Papp at 100 µM [19]: 54.2 ×10⁻⁶ cm/s | CL (Jejunum [20]): 35.4 µL/min | Drug uptake (Jejunum [21]): 34.2 nmol/g | Drug degradation [22]: 4.28 nmol/min | CL(app) (Jejunum [23]): 10.6 µL/min | Drug degradation (Jejunum [24]): 3.89 nmol/min | CL (Jejunum [25]): 19.5 µL/min | CL (Jejunum [26]): 0.862 nmol/min | Drug degradation [27]: 0.625 nmol/min
SMILES: CCOC(=O)[C@H](CCc1ccccc1)N[C@H]1CS[C@H](c2cccs2)CN(CC(=O)O)C1=O [TEMOCAPRIL]
